Results: ChEMBL document CHEMBL3124820, “Design, synthesis and biological evaluation of hetero-aromatic moieties substituted pyrrole-2-carbonitrile derivatives as dipeptidyl peptidase IV inhibitors” (Eur J Med Chem, 2014)

Tests used:
Homo sapiens [1] = species: Homo sapiens; experiment: Selectivity ratio of IC50 for recombinant his6-tagged DPP9 (unknown origin) to IC50 for recombinant his6-tagged DPP4 (unknown origin)
Procedure, shortened: (§1)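 His6-tagged DPP4, DPP8 and DPP9 were expressed in High Five insect cells by baculovirus and purified on Ni-NTA. Activity was followed continuously by fluorescence of AMC released from Ala-Pro-AMC (ex 355/em 460 nm). DPP4 ran at 50 pmol/L enzyme in HEPES pH 7.5 with 0.1 mg/mL BSA; DPP8 and DPP9 ran at pH 8.0. IC50s came from quadruplicate sigmoidal variable-slope fits, and the ratio is the IC50 ratio.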

Dipeptidyl peptidase 8 = Dipeptidyl peptidase 8 (Homo sapiens, UniProt Q6V1X1); experiment: Inhibition of recombinant his6-tagged DPP8 (unknown origin) expressed in baculovirus expression system using Ala-pro-AMC as substrate by fluorometric analysis
Dipeptidyl peptidase 8, sequence (Q6V1X1 whole entry): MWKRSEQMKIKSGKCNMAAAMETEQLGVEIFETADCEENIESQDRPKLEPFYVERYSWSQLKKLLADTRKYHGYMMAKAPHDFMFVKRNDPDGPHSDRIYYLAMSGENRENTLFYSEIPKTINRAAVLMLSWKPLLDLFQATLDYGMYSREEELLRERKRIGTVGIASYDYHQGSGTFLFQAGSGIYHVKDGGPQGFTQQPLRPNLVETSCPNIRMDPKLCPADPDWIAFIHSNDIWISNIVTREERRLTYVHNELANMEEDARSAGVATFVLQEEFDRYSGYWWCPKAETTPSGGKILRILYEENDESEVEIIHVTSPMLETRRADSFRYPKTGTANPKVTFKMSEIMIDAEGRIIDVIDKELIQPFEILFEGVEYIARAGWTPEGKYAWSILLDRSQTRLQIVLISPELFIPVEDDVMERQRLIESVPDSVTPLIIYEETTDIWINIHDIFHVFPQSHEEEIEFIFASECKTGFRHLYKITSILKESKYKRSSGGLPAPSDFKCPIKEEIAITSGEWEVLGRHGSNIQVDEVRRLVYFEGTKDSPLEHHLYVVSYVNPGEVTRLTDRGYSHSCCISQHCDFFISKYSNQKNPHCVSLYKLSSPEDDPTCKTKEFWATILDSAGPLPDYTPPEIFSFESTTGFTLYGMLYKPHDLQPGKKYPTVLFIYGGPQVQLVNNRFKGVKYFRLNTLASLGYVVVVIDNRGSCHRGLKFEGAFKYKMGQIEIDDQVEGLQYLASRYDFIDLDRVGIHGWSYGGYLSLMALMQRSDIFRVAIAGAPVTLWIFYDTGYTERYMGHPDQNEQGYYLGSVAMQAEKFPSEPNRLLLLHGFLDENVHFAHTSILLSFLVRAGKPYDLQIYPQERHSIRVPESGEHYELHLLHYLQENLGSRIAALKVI

Dipeptidyl peptidase 9 = Dipeptidyl peptidase 9 (Homo sapiens, UniProt Q86TI2); experiment: Inhibition of recombinant his6-tagged DPP9 (unknown origin) expressed in baculovirus expression system using Ala-pro-AMC as substrate by fluorometric analysis
Dipeptidyl peptidase 9, sequence (Q86TI2 whole entry): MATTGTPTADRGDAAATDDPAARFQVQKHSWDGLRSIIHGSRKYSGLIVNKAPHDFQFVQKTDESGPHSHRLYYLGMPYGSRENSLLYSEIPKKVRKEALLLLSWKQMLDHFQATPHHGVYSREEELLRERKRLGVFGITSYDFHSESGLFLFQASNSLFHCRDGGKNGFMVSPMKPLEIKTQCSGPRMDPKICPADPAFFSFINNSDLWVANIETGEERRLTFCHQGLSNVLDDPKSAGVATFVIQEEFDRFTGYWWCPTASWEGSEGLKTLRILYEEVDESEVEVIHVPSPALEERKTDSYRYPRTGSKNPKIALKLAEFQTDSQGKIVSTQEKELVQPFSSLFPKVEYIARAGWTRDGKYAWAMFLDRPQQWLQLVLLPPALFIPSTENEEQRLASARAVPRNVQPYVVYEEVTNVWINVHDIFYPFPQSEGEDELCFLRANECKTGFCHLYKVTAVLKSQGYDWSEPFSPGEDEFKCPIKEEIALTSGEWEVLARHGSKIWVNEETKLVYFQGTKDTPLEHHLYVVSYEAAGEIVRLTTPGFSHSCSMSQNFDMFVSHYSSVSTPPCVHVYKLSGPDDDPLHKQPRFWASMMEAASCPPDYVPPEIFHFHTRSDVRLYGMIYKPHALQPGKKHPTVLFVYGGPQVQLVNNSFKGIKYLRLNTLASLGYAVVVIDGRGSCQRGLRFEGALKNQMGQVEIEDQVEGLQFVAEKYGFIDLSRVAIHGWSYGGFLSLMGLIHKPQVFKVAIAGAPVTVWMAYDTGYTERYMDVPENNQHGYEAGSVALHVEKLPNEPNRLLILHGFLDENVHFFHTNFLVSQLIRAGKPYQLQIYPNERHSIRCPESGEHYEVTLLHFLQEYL

Homo sapiens [2] = species: Homo sapiens; experiment: Selectivity ratio of IC50 for recombinant his6-tagged DPP8 (unknown origin) to IC50 for recombinant his6-tagged DPP4 (unknown origin); procedure, shortened: as §1
Dipeptidyl peptidase 4 = Dipeptidyl peptidase 4 (Homo sapiens, UniProt P27487); experiment: Inhibition of recombinant his6-tagged DPP4 (unknown origin) expressed in baculovirus expression system using Ala-pro-AMC as substrate by fluorometric analysis
Dipeptidyl peptidase 4, sequence (P27487 whole entry): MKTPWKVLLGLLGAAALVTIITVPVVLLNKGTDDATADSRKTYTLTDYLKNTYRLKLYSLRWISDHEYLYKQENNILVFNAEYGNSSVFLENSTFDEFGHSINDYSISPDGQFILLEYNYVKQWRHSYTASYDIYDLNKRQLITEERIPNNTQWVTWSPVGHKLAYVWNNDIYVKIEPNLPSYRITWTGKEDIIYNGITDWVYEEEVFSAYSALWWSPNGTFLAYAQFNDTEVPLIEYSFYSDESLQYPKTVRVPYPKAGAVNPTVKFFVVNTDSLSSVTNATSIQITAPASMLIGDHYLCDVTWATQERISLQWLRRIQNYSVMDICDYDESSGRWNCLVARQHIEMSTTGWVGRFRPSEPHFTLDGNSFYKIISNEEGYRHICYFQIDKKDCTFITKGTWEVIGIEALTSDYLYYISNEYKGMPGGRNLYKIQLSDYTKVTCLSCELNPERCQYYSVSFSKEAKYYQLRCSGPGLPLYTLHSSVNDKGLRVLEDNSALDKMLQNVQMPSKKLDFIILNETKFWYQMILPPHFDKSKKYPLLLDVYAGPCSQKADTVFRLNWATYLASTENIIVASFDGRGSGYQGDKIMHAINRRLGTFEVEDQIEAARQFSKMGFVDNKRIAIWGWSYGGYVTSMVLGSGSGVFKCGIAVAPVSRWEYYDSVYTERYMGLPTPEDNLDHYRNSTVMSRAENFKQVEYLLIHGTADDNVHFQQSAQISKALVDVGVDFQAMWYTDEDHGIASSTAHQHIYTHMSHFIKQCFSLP

[3] = AUC (0 to t) in Sprague-Dawley rat at 5 mg/kg, iv; type: ADME, organism-based; design: dose 5 mg/kg, route intravenous; conditions: plasma
Procedure, shortened: (§2)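 Sprague-Dawley rats were dosed orally or intravenously, and blood was sampled after dosing. Plasma was separated by centrifugation and deproteinized with methanol containing an internal standard. The supernatant was diluted with methanol, centrifuged again and quantified by LC/MS/MS.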

[4] = AUC (0 to infinity) in Sprague-Dawley rat at 5 mg/kg, iv; type: ADME, organism-based; design: time infinity, dose 5 mg/kg, route intravenous; conditions: plasma; procedure, shortened: as §2
Mus musculus [5] = experiment: Antidiabetic activity in ICR mouse assessed as decrease in blood glucose AUC (0 to 120 mins) administered for 30 mins prior to glucose challenge measured after 4 hrs by OGTT; type: functional, organism-based
Procedure, shortened: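 ICR mice fasted 16 h, then given a single dose of 15 or 50 mg/kg; vehicle 0.5% methylcellulose (10 mL/kg), LAF237 30 mg/kg as positive control. Oral glucose 2.5 g/kg given 30 min after dosing (legend says 4 h). Blood glucose read at 0, 15, 30, 60, 90, 120 min for AUC0–120. Mean ± SE, n = 10; Student's t-test.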

[6] = AUC (0 to t) in Sprague-Dawley rat at 20 mg/kg, po; type: ADME, organism-based; design: dose 20 mg/kg, route oral; conditions: plasma; procedure, shortened: as §2
[7] = Mean residence time in Sprague-Dawley rat at 20 mg/kg, po; type: ADME, organism-based; design: dose 20 mg/kg, route oral; conditions: in vivo; procedure, shortened: as §2
Mus musculus [8] = experiment: Antidiabetic activity in ICR mouse assessed as decrease in blood glucose AUC (0 to 120 mins) at 50 mg/kg administered for 30 mins prior to glucose challenge measured after 4 hrs by OGTT relative to vehicle-treated control; type: functional; design: scale not given: the % may be the effect or the level left
Procedure, shortened: (§3)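 ICR mice were fasted 16 h and given one dose in 0.5% methylcellulose vehicle (10 mL/kg). An oral glucose load of 2.5 g/kg followed; methods state 30 min after dosing, the figure legend 4 h.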

Cytochrome P450 3A4 = Cytochrome P450 3A4 (Homo sapiens, UniProt P08684); experiment: Inhibition of CYP3A4 (unknown origin); type: ADME
Cytochrome P450 3A4, sequence (P08684 whole entry): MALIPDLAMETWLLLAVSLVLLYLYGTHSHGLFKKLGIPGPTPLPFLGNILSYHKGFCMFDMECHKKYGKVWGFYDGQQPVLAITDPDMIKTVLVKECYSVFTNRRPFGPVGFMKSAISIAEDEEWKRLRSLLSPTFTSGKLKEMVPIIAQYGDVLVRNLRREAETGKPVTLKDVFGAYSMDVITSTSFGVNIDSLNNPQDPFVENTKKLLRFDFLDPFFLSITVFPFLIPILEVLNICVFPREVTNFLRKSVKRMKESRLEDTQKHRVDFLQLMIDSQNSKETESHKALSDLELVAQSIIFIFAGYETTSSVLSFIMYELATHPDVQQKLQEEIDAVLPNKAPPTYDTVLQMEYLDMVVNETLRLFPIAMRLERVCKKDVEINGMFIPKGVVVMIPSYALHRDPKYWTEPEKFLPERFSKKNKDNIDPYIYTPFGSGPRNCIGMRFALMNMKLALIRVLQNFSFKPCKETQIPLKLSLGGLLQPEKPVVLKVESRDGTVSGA

Mus musculus [9] = experiment: Antidiabetic activity in ICR mouse assessed as decrease in blood glucose AUC (0 to 120 mins) at 15 mg/kg administered for 30 mins prior to glucose challenge measured after 4 hrs by OGTT relative to vehicle-treated control; type: functional; design: scale not given: the % may be the effect or the level left; procedure, shortened: as §3
[10] = Cmax in Sprague-Dawley rat at 5 mg/kg, iv; type: ADME, organism-based; design: dose 5 mg/kg, route intravenous; conditions: in vivo; procedure, shortened: as §2
[11] = Mean residence time in Sprague-Dawley rat at 5 mg/kg, iv; type: ADME, organism-based; design: dose 5 mg/kg, route intravenous; conditions: in vivo; procedure, shortened: as §2
[12] = Tmax in Sprague-Dawley rat at 20 mg/kg, po; type: ADME, organism-based; design: dose 20 mg/kg, route oral; conditions: in vivo; procedure, shortened: as §2
[13] = Half life in Sprague-Dawley rat at 20 mg/kg, po; type: ADME, organism-based; design: dose 20 mg/kg, route oral; conditions: in vivo; procedure, shortened: as §2
[14] = AUC (0 to infinity) in Sprague-Dawley rat at 20 mg/kg, po; type: ADME, organism-based; design: time infinity, dose 20 mg/kg, route oral; conditions: plasma; procedure, shortened: as §2
[15] = Tmax in Sprague-Dawley rat at 5 mg/kg, iv; type: ADME, organism-based; design: dose 5 mg/kg, route intravenous; conditions: in vivo; procedure, shortened: as §2
[16] = Oral bioavailability in Sprague-Dawley rat at 20 mg/kg; type: ADME, organism-based; conditions: in vivo; procedure, shortened: as §2
[17] = Apparent clearance in Sprague-Dawley rat at 5 mg/kg, iv; type: ADME, organism-based; design: dose 5 mg/kg, route intravenous; conditions: in vivo, read-out: CL(app) (converted); procedure, shortened: as §2
[18] = Cmax in Sprague-Dawley rat at 20 mg/kg, po; type: ADME, organism-based; design: dose 20 mg/kg, route oral; conditions: in vivo; procedure, shortened: as §2
[19] = Half life in Sprague-Dawley rat at 5 mg/kg, iv; type: ADME, organism-based; design: dose 5 mg/kg, route intravenous; conditions: in vivo; procedure, shortened: as §2
CYP2C9 = CYP2C9 (Homo sapiens, UniProt P11712); experiment: Inhibition of CYP2C9 (unknown origin) at 100 uM relative to control; type: ADME
CYP2C9, sequence (P11712 whole entry): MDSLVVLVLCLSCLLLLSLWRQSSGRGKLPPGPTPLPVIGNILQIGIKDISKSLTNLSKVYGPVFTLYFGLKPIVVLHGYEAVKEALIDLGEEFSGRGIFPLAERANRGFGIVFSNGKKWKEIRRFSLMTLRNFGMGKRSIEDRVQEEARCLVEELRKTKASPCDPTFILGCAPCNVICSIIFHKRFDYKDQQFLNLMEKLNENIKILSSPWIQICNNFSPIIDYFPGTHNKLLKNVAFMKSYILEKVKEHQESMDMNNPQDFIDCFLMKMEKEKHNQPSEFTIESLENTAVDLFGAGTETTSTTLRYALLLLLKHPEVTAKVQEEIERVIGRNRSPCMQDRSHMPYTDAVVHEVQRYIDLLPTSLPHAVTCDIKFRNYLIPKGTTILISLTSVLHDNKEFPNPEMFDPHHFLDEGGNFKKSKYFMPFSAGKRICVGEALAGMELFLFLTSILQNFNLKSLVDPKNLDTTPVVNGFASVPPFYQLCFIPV

N#C[C@@H]1CCCN1C(=O)[C@@H](N)Cc1ccoc1
Ratio IC50 (Homo sapiens [1]): > 2.5 | IC50 (Dipeptidyl peptidase 8): > 288 µM | IC50 (Dipeptidyl peptidase 9): > 288 µM | Ratio IC50 (Homo sapiens [2]): > 2.5 | IC50 (Dipeptidyl peptidase 4): 114 µM

N#C[C@@H]1C[C@H](F)CN1C(=O)[C@@H](N)Cc1cc2c(cc1Br)OCO2
AUC(0-t) [3]: 1920 ng·h/mL | AUC(0-inf) [4]: 1920 ng·h/mL | Activity (Mus musculus [5]): Dose-dependent effect | AUC(0-t) [6]: 1290 ng·h/mL | MRT [7]: 3.15 h | Activity (Mus musculus [8]): 23.6% | IC50 (Cytochrome P450 3A4): 2200 nM | Activity (Mus musculus [9]): 12.2% | Cmax [10]: 2030 ng/mL | MRT [11]: 33 min | Tmax [12]: 18 min | half-life [13]: 218 min | AUC(0-inf) [14]: 1580 ng·h/mL | Tmax [15]: 18 min | bioavailability [16]: 16.8% | clearance [17]: 43.5 mL/min/kg | Cmax [18]: 2200 ng/mL | half-life [19]: 37.8 min | inhibition at 100 µM (CYP2C9): -20.3%

N#C[C@@H]1CCCN1C(=O)[C@@H](N)Cc1ccccn1
IC50 (Dipeptidyl peptidase 8): 125 µM | IC50 (Dipeptidyl peptidase 9): 144 µM
